ChEMBL document CHEMBL1144153, “Conjugates of the fungal cytotoxin illudin M with improved tumour specificity” (Bioorg Med Chem, 2008)
The source made the active and inactive calls. The rule behind the calls is not given here.

How the values were obtained:
PANC-1 [1] = test: Induction of apoptosis in human PANC1 cells assessed as sub-diploid DNA content at 1 uM after 120 hrs by FACS relative to control; type: functional
Outline: (§1)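 Panc-1 and HT-29 cells (RPMI-1640) or foreskin fibroblasts (DMEM), 10% FCS, 37 °C, were compound-treated. Supernatants were pooled with PBS-washed, trypsinised cells, then lysed in hypotonic 0.1% sodium citrate / 0.1% Triton X-100 with 50 µg/mL propidium iodide. Flow cytometry scored the sub-diploid nuclear fraction as apoptotic, relative to untreated controls. Means of three independent experiments.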

HT-29 [2] = test: Induction of apoptosis in human HT-29 cells assessed as sub-diploid DNA content at 1 uM after 120 hrs by FACS relative to control; type: functional; outline: as §1
HFF = test: Induction of apoptosis in HFF cells assessed as sub-diploid DNA content at 1 uM after 120 hrs by FACS relative to control; type: cell-based; settings: human; outline: as §1
PANC-1 [3] = test: Cytotoxicity against human PANC1 cells up to 10 uM by trypan blue exclusion assay; type: functional, cell-based
Outline: (§2)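 Cells grown in RPMI-1640 with 10% FCS, penicillin and streptomycin at 37 °C, 5% CO2. Exposed to 0.01–10 µM for up to 120 h (24–120 h time course). Harvested, stained with Trypan blue, and unstained cells counted in a Neubauer chamber. Counts expressed relative to untreated controls (100%). Means of three independent experiments.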

HT-29 [4] = test: Cytotoxicity against human HT-29 cells up to 10 uM by trypan blue exclusion assay; type: functional, cell-based; outline: as §2
PANC-1 [5] = test: Cytotoxicity against human PANC1 cells assessed as viable cells at 1 uM after 48 hrs by trypan blue exclusion assay relative to control; type: functional; settings: PANC-1, 48 h, read-out: Activity
Outline: (§3)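 Panc-1 and HT-29 cells were grown in RPMI-1640, and foreskin fibroblasts in DMEM, each with 10% FCS plus penicillin/streptomycin at 37 °C and 5% CO2. Cells were exposed to compound (0.01–10 µM range) for up to 120 h, harvested and stained with Trypan blue. Unstained cells were counted in a Neubauer chamber relative to untreated controls (100%). Means of three independent experiments ± SD.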

HT-29 [6] = test: Cytotoxicity against human HT-29 cells assessed as viable cells at 1 uM after 48 hrs by trypan blue exclusion assay relative to control; type: functional; settings: HT-29, 48 h, read-out: Activity; outline: as §3
PANC-1 [7] = test: Cytotoxicity against human PANC1 cells assessed as viable cells at 1 uM after 120 hrs by trypan blue exclusion assay relative to control; type: functional; settings: PANC-1, 120 h, read-out: Activity; outline: as §3
HT-29 [8] = test: Cytotoxicity against human HT-29 cells assessed as viable cells at 1 uM after 120 hrs by trypan blue exclusion assay relative to control; type: functional; settings: HT-29, 120 h, read-out: Activity; outline: as §3
[9] = Cytotoxicity against HFF cells assessed as viable cells at 1 uM after 120 hrs by trypan blue exclusion assay relative to control; type: cell-based; settings: human, read-out: Activity; outline: as §3
HT-29 [10] = test: Induction of apoptosis in human HT-29 cells assessed as sub-diploid DNA content at 1 uM after 96 hrs by FACS relative to control; type: functional; outline: as §1
PANC-1 [11] = test: Induction of apoptosis in human PANC1 cells assessed as sub-diploid DNA content at 1 uM after 96 hrs by FACS relative to control; type: functional; outline: as §1
[12] = Cytotoxicity against HFF cells assessed as viable cells at 1 uM after 48 hrs by trypan blue exclusion assay relative to control; type: cell-based; settings: human, read-out: Activity; outline: as §3
MCF7 = test: Antiproliferative activity against human MCF7 cells at 1 to 10 uM after 24 to 48 hrs by MTT assay; type: functional
MDA-MB-231 = test: Antiproliferative activity against human MDA-MB-231 cells at 1 to 10 uM after 24 to 48 hrs by MTT assay; type: functional
PANC-1 [13] = test: Induction of apoptosis in human PANC1 cells assessed as sub-diploid DNA content at 0.1 uM by FACS; type: functional, cell-based; outline: as §1

SMILES	Activity (PANC-1 [1])	Activity (HT-29 [2])	Activity (HFF)	Activity (PANC-1 [3])	Activity (HT-29 [4])	viability at 1 µM (PANC-1 [5])	viability at 1 µM (HT-29 [6])	viability at 1 µM (PANC-1 [7])	viability at 1 µM (HT-29 [8])	viability at 120 h, 1 µM [9]	Activity (HT-29 [10])	Activity (PANC-1 [11])	viability at 48 h, 1 µM [12]	Activity (MCF7)	Activity (MDA-MB-231)	Activity (PANC-1 [13])
CC1=C2C(=CC(C)(C)[C@@H]2OC(=O)C2C3CCC(O3)C2C(=O)O[C@@H]2C3=C(C)C4(CC4)[C@@](C)(O)C(=O)C3=CC2(C)C)C(=O)[C@](C)(O)C12CC2 (stereo partly drawn) [BIS(ILLUDINYL M) ENDOTHALLATE]	74%	52.9%	33.1%	Active	Active	33%	26%	6.4%	3%	49.3%	–	–	–	–	–	–
CC1=C2C(=CC(C)(C)[C@@H]2OC(=O)CCCc2ccc(N(CCCl)CCCl)cc2)C(=O)[C@](C)(O)C12CC2	36.8%	6%	9.5%	–	–	–	–	20%	42.7%	47.5%	<10%	<10%	–	–	–	–
CC1=C2C(=CC(C)(C)[C@@H]2OC(=O)c2ccc(-c3ccc(C(=O)O[C@@H]4C5=C(C)C6(CC6)[C@@](C)(O)C(=O)C5=CC4(C)C)cn3)nc2)C(=O)[C@](C)(O)C12CC2	–	–	14.3%	Active	Active	–	–	–	–	47.8%	–	–	62%	–	–	–
CC/C=C\C/C=C\C/C=C\C/C=C\C/C=C\C/C=C\CCC(=O)O[C@@H]1C2=C(C)C3(CC3)[C@@](C)(O)C(=O)C2=CC1(C)C [DOCOSAHEXAENOYL ILLUDIN M]	2.6%	1.9%	4.4%	–	–	–	–	103%	111%	80%	<10%	<10%	–	–	–	–
CC1=C(CO)C2=C(C)C3(CC3)[C@@](C)(O)C(=O)C2=C1 [IROFULVEN]	–	–	–	–	–	–	–	–	–	–	–	–	–	70%	70%	–
CC1=C2C(=CC(C)(C)[C@@H]2O)C(=O)[C@](C)(O)C12CC2 [ILLUDIN M]	86%	47.9%	88.9%	–	–	42%	26%	12.3%	3.8%	28.1%	–	–	39%	–	–	Active
